Assay results taken from ChEMBL document CHEMBL1124081, “Synthesis and antiulcer activity of 5,11-dihydro[1]benzoxepino[3,4-b]pyridines” (J Med Chem, 1988).
“And” between values parts separate entries of the source, which are not always exact repeats. Equal entries are not always repeated.

Assays:
Rattus norvegicus [1] = experiment: Inhibition of stress-induced ulcer formation in rats by 10 mg/kg p.o. administration.; assay type: functional; settings: for inhibition in vivo at 10 mg/kg: Rattus norvegicus; for Inhibition: 10 mg/kg
In short: (§1)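 Rats, 190-210 g, fasted 17 h with water allowed. Compound given orally 10 min before stress, 0.5 mL/100 g. Restrained in stress cage and immersed in 23 ± 1 °C water for 7 h without food or water. CO2 kill, stomach opened along greater curvature, total glandular ulcer length (mm) measured. % inhibition = (control − treated)/control × 100. Student's t test.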

Rattus norvegicus [2] = experiment: The antiulcer activity against stress-induced ulcer in rats by 30 mg/kg peroral administration.; assay type: functional; settings: route oral; in short: as §1
[3] = biological target: Muscarinic acetylcholine receptor; experiment: Binding affinity was measured for Muscarinic acetylcholine receptor; assay type: protein assay
In short: (§2)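 Rat striatum homogenized in 10 vol distilled water, diluted to 200 vol of wet tissue weight with 50 mM Na-K phosphate buffer pH 7.4 (1 mL ≈ 5 mg wet tissue). [3H]quinuclidinyl benzilate (final 1.26 nM) plus drug in 10% ethanol, 37 °C for 60 min. Nonspecific binding defined with dexetimide (final 1 μM). Rapid GF/B filtration, three ice-cold buffer rinses, liquid scintillation counting.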

[4] = biological target: T1, Muscarinic acetylcholine receptor (Rattus norvegicus) (UniProt P08482+P08483+P08485+P08911+P10980); experiment: Percentage inhibition for Muscarinic acetylcholine receptor at concentration 10 e-5M; in short: as §2
[5] = biological target: T1, Muscarinic acetylcholine receptor (Rattus norvegicus); experiment: Percentage inhibition for Muscarinic acetylcholine receptor at concentration 10 e-6M; assay type: protein assay; in short: as §2
[6] = biological target: T1, Muscarinic acetylcholine receptor (Rattus norvegicus); experiment: Percentage inhibition […] concentration 10 e-5M; assay type: protein assay

Row | SMILES | inhibition in vivo at 30 mg/kg (Rattus norvegicus [2]) | inhibition in vivo at 10 mg/kg (Rattus norvegicus [1]; po) | other results
1 | CN/C(=N\CCSCc1nc[nH]c1C)NC#N [CIMETIDINE] | < 39% | – | inhibition in vivo at 10 mg/kg (Rattus norvegicus [1]; route oral): 33%
2 | CCN(CC)CCNC1c2cc(F)ccc2OCc2ncccc21 (stereo not given) | < 87% | < 53% | –
3 | c1ccc2c(c1)OCc1ncccc1C2NC1CN2CCC1CC2 (stereo not given) | 36% | – | –
4 | CCN(CC)CCNC1c2cccnc2COc2c(C)cccc21 (stereo not given) | < 48% | < 36% | –
5 | c1ccc2c(c1)OCc1ncccc1C2NCCN1CCCC1 (stereo not given) | 72% | 68% | –
6 | CC(C)N(CCNC1c2ccccc2OCc2ncccc21)C(C)C (stereo not given) | 88% | 61% | –
7 | c1cncc(NC2c3ccccc3OCc3ncccc32)c1 (stereo not given) | 15% | – | –
8 | CCN1CCCC(NC2c3ccccc3OCc3ncccc32)C1 (stereo not given) | 67% | – | –
9 | CCN(CC)CCNC1c2ccccc2OCc2ncccc21 (single isomer, unassigned) [listing 1 of 2 here] | – | – | Inhibition (Rattus norvegicus [1]; route oral): <55%; Ki [3]: 1100 nM
10 | CN1CCN(C2c3ccccc3OCc3ncccc32)CC1 (stereo not given) | 76% | – | inhibition in vivo at 10 mg/kg (Rattus norvegicus [1]; route oral): 28%
11 | CCN(CC)CCNC1c2cc(Cl)ccc2OCc2ncccc21 (stereo not given) | 30% | – | –
12 | CN1CCN(CC(=O)N2c3ccccc3C(=O)Nc3cccnc32)CC1 [PIRENZEPINE] | < 86% | < 67% | –
13 | O=C(Cn1ccnc1)NC1c2ccccc2OCc2ncccc21 (stereo not given) | 12% | 6% | –
14 | CCN(CC)CCNC1c2ccccc2OCc2ncccc21 (single isomer, unassigned) [listing 2 of 2 here] | – | – | inhibition [4]: 38%
15 | CCN(CC)CCCNC1c2ccccc2OCc2ncccc21 (stereo not given) | 55% | 34% | –
16 | CCNCCNC1c2ccccc2OCc2ncccc21 (stereo not given) | < 55% | – | –
17 | CC1CCC(C)N1CCNC1c2ccccc2OCc2ncccc21 (stereo not given) | 94% | 67% | –
18 | CC1CCCC(C)N1CCNC1c2ccccc2OCc2ncccc21 (stereo not given) | < 64% | – | inhibition [5]: 3%

Row | SMILES | inhibition in vivo at 30 mg/kg (Rattus norvegicus [2]) | inhibition in vivo at 10 mg/kg (Rattus norvegicus [1]; po) | other results
19 | CCN(CC)CCNC1c2cc(C)ccc2OCc2ncccc21 (stereo not given) | 40% | – | –
20 | Cc1ccc2c(c1)C(N1CCN(C)CC1)c1cccnc1CO2 (stereo not given) | 7% | – | –
21 | NCCNC1c2ccccc2OCc2ncccc21 (stereo not given) | 19% | – | –
22 | CCN(CC)CCN(CC)C1c2ccccc2OCc2ncccc21 (stereo not given) | 33% | – | inhibition [4]: 15%
23 | CN(C)CCNC1c2ccccc2OCc2ncccc21 (stereo not given) | 85% | 24% | –
24 | CC1CC[C@H](C)N1CCNC1c2ccccc2OCc2ncccc21 (stereo not given in full) | 69% | 64% | –
25 | c1ccc2c(c1)OCc1ncccc1C2NCCN1CCOCC1 (stereo not given) | 73% | 7% | –
26 | CCN(CC)CC(=O)NC1c2ccccc2OCc2ncccc21 (stereo not given) | 16% | 10% | –
27 | CC(C)N(CC(=O)NC1c2ccccc2OCc2ncccc21)C(C)C (stereo not given) | < 45% | 17% | inhibition [6]: 12%
28 | CCN(CC)CCNC1c2ccccc2OCc2ncccc21 (stereo in doubt; 11) | 85% | – | Inhibition (Rattus norvegicus [1]; route oral): 65% and 57%; Ki [3]: 1600 nM
29 | CCN(CC)CC(C)NC1c2ccccc2OCc2ncccc21 (stereo not given) | 62% | – | –
30 | c1ccc2c(c1)OCc1ncccc1C2NCCN1CCCCC1 (stereo not given) | 52% | – | –
31 | CCN(CC)CCNC1c2ccccc2OCc2ncccc21 (single isomer, unassigned; (+)) | – | < 63% | Ki [3]: 3000 nM
32 | CCN(CC)CCNC1c2ccccc2Oc2ncccc21 (stereo not given) | < 60% | 18% | –
33 | CN1CCN(CC(=O)NC2c3ccccc3OCc3ncccc32)CC1 (stereo not given) | < 56% | 31% | inhibition [5]: 3%
34 | CCN(CC)CCNC1c2ccccc2SCc2ncccc21 (stereo not given) | 19% | – | –
35 | CCN(CC)CCN(C(C)=O)C1c2ccccc2OCc2ncccc21 (stereo not given) | 0% | – | –
